Experimental data collected from several papers.
Protocols differ between the studies behind these lines.
KCNH2: Voltage-gated inwardly rectifying potassium channel KCNH2 (KCNH2, Homo sapiens, UniProt Q12809)
ABCB11: Bile salt export pump (ABCB11, Homo sapiens, UniProt O95342)

| SMILES | target or system | test | test system | setting | measurement | result |
| --- | --- | --- | --- | --- | --- | --- |
| COc1ccc2c(c1)CN(C(=O)CCN1CCC(Cc3ccccc3)CC1)CC[S@@+]2[O-] | – | – | male human, plasma | intravenous, 0.6 mg/kg, healthy volunteers | Tmax | 0 h |
| N[C@H]1C(O)O[C@H](CO)[C@@H](O)[C@@H]1O (some centres unmarked) | Caco-2 | cell growth or viability, CCK-8 | – | 20 mM | viability | 101% |
| CC(=O)N1CCC(C(=O)N2CCN3C(=O)c4cc(-c5ccccc5)ccc4NC(=O)C3C2)CC1 (centres unmarked) | KCNH2 | ion current, inhibitor, patch clamp | HEK293 | 100 µM | inhibition | 56.8% |
| CC(C)n1ncc2c(C(=O)NCC3(C)CNC3)cc(C3CC3)nc21 | RD | cell growth or viability, neutral red | – | 0.33 µM | viability | 98.1% |
| CCn1c(=O)c(-c2cc[nH]n2)cc2c(C)nc(N)nc21 | RD | cell growth or viability, MTT | – | – | CC50 | 6.53 µM |
| COc1cc(N)c(Cl)cc1C(=O)NC1CCN(CCCOc2ccc(F)cc2)CC1OC (centres unmarked) | KCNH2 | ion current, inhibitor, patch clamp | HEK293 | 1 nM, pH 7.4 | inhibition | 8.73% |
| O=C(COc1ccc(Cl)cc1)NC12CC(c3nnc([C@H]4C[C@@H](OC(F)(F)F)C4)o3)(C1)C2 | – | – | human, plasma | oral, 800 mg, single dose, fasted, healthy volunteers | Tmax | 36 h |
| CCOC(=O)C1=C(CN2CCC[C@@H]2C(=O)Nc2ccc(B(O)O)cc2)NC(c2nccs2)=N[C@H]1c1ccc(F)cc1Br | KCNH2 | ion current, inhibitor, patch clamp | HEK293 | 100 µM, pH 7.4 | inhibition | 94.8% |
| O=C(Cn1ccnc1[N+](=O)[O-])NCc1ccccc1 | LLC-MK2 | cell growth or viability | – | – | CC50 | 257 µg/mL |
| C[C@H]1Oc2cc(cnc2N)-c2c(nn(C)c2C#N)CN(C)C(=O)c2ccc(F)cc21 | – | – | Sprague-Dawley rat, plasma | intravenous, 1 mg/kg, single dose | MRT(0-inf) | 4.96 h |
| O=C(O)COc1cccc(-c2nc(Nc3ccc4[nH]ncc4c3)c3ccccc3n2)c1 | ABCB11 | transporter uptake, inhibitor, radiometric | – | – | IC50 | 48.2 µM |
| NC/C(=C\F)COc1cccc(Cn2c(=S)[nH]c(=O)c3[nH]cnc32)c1 | ABCB11 | transporter uptake, inhibitor, radiometric | – | 30 µM | inhibition | < 50% |
| CC(C)n1cc(C#N)c2cc(-n3cc(C(=O)O)cn3)ccc21 | – | – | human, plasma | oral, 50 mg, single dose, fasted, healthy volunteers | Tmax | 2.75 h |
| COc1nc(-c2cccc(-c3ccccc3)c2C)ccc1CNCCNC(=O)CCCCCCCCCCC(=O)N1CCN(CCNC(=O)c2cc3c(=O)n4cccc(C)c4nc3n(CCc3cccs3)c2=N)CC1 | – | – | male Sprague-Dawley rat, plasma | intraperitoneal, 4 mg/kg | MRT(0-t) | 7.1 h |
| Cn1c(=O)c2[nH]cnc2n(C)c1=O | – | – | male Sprague-Dawley rat, plasma | intravenous, 22.5 mg/kg | MRT(0-t) | 2.61 h |
| COc1cccc(OC)c1-c1cc(C(=O)NC2(C(=O)O)C3CC4CC(C3)CC2C4)nn1-c1ccc(C(=O)N(C)CCCN(C)CCCN(C)C(=O)CN2CCN(CC(=O)[O-])CCN(CC(=O)[O-])CCN(CC(=O)[O-])CC2)cc1C(C)C.[177Lu+3] (centres unmarked) | HT-29 | – | stomach | 7 days, tumour-bearing | tracer uptake | 0.09 %ID/g |
| CN1C[C@H](COc2nccc3c(NCc4ccco4)cc(Cl)nc23)OC1=O | KCNH2 | ion current, inhibitor | HEK293 | 3 µM | inhibition | 7% |
